Reference: ChEMBL document CHEMBL1137555, “Aminocyclohexylsulfonamides: discovery of metabolically stable alpha(1a/1d)-selective adrenergic receptor antagonists for the treatment of benign prostatic hyperplasia/lower urinary tract symptoms (BPH/LUTS)” (Bioorg Med Chem Lett, 2007)

Tests used:
[1] = Metabolic stability in human liver microsomes; format: ADME, Microsome
Procedure, shortened: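 Human liver microsomal metabolism assay; read-out was half-life (T1/2, min).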

D(2) dopamine receptor = D(2) dopamine receptor (Homo sapiens, UniProt P14416); assay: Binding affinity to human cloned dopamine D2 receptor
D(2) dopamine receptor, sequence (P14416 whole entry): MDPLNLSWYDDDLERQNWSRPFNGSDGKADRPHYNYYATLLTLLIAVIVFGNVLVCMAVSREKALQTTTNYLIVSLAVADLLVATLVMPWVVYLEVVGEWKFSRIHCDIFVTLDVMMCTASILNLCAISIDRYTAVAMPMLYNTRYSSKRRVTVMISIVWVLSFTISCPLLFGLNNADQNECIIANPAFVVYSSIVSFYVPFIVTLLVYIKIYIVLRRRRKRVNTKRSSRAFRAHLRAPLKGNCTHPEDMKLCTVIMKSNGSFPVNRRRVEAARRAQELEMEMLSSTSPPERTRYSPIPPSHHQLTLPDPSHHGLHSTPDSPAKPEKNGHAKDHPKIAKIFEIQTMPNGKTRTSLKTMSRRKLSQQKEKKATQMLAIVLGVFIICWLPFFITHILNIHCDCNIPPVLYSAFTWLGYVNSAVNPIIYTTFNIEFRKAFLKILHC

[2] = molecular target: T1, Alpha-1A adrenergic receptor (Homo sapiens, UniProt P35348); assay: Binding affinity to human cloned adrenergic Alpha-1A receptor
T1 sequence (P35348 whole entry): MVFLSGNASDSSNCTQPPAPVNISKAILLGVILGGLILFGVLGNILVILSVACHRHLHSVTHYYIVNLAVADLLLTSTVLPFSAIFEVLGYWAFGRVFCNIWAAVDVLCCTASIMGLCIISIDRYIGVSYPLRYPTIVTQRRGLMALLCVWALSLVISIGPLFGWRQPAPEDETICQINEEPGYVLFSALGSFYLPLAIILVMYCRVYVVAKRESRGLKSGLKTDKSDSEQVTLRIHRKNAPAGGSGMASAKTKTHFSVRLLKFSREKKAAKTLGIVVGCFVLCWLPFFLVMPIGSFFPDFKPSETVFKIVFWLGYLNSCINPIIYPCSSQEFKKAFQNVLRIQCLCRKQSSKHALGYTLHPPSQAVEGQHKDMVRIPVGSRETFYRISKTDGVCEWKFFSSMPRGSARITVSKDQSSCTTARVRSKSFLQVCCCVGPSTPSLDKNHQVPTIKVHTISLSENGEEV

[3] = molecular target: T2, Alpha-1D adrenergic receptor (Homo sapiens, UniProt P25100); assay: Binding affinity to human cloned adrenergic alpha-1d receptor
T2 sequence (P25100 whole entry): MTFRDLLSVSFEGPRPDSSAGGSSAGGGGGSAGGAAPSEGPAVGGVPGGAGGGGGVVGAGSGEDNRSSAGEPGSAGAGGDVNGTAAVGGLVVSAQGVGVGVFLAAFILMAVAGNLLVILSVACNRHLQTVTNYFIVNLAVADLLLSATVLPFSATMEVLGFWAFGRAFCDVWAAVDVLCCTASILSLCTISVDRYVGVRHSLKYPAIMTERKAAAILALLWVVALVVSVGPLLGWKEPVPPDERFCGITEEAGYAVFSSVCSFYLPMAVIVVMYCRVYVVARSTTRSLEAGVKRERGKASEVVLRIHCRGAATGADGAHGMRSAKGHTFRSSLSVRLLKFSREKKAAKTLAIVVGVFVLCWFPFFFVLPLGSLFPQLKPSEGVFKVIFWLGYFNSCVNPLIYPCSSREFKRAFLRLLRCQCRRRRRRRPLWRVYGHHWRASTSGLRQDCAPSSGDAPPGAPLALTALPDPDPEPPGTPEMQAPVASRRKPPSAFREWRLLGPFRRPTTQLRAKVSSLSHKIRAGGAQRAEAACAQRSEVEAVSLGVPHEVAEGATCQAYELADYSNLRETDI

[4] = molecular target: T3, Alpha-1B adrenergic receptor (Homo sapiens, UniProt P35368); assay: Binding affinity to human cloned adrenergic alpha-1b receptor
T3 sequence (P35368 whole entry): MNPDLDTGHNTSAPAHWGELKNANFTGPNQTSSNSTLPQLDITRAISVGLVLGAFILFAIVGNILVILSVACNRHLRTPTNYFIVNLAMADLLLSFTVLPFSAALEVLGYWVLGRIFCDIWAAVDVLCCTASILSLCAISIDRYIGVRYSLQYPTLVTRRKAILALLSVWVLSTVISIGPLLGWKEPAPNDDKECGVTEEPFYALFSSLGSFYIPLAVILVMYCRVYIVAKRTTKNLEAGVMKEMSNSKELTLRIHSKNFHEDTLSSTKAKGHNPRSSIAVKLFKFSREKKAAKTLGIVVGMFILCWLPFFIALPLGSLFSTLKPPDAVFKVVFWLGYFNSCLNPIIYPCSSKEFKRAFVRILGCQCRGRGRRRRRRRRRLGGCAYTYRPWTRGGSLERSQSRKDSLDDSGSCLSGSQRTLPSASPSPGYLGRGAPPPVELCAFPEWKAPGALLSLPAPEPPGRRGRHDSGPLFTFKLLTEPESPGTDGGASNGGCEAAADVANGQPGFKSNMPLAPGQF

Row | Structure (SMILES) | half-life [1] [min] | Ki (D(2) dopamine receptor) [µM] | Ki [2] [µM] | Ki [3] [µM] | Ki [4] [µM]
1 | COc1ccc(F)cc1S(=O)(=O)N[C@H]1CC[C@@H](N2CCN(c3ccccc3OC(C)C)CC2)CC1 | < 2 |  |  |  | 
2 | COc1ccc(C)cc1S(=O)(=O)N[C@H]1CC[C@@H](N2CCN(c3ccccc3OC(C)C)CC2)CC1 | < 2 |  |  |  | 
3 | COc1ccc(S(=O)(=O)N[C@H]2CC[C@@H](N3CCC(c4ccccc4OCCF)CC3)CC2)cc1OC | 20 | 0.33 |  |  | 
4 | CC(C)Oc1ccccc1N1CCN([C@H]2CC[C@@H](NS(=O)(=O)c3ccc(Cl)cc3Cl)CC2)CC1 | 3.5 |  |  |  | 
5 | COc1ccc(S(=O)(=O)N[C@H]2CC[C@@H](N3CCC(c4ccccc4OC(C)C)CC3)CC2)cc1OC | 12 | 0.165 | 0.0018 | 0.0017 | 0.151
6 | CCN([C@H]1CC[C@@H](N2CCN(c3ccccc3OC(C)C)CC2)CC1)S(=O)(=O)c1ccc(OC)c(OC)c1 |  | 0.113 |  |  | 
7 | COc1ccc(S(=O)(=O)N[C@H]2CC[C@@H](N3CCN(c4ccccc4OC(C)C)CC3)CC2)cc1OC | 4.9 | 0.136 |  | 0.00068 | 0.106
8 | COc1ccc(S(=O)(=O)N[C@H]2CC[C@@H](N3CCC(c4ccccc4OC4CC4)CC3)CC2)cc1OC | 18 |  |  |  | 
9 | COc1ccc(S(=O)(=O)N[C@H]2CC[C@@H](N3CCC(c4ccccc4OCC(F)(F)F)CC3)CC2)cc1OC | 56 |  |  |  | 
10 | COc1ccc(Cl)cc1S(=O)(=O)N[C@H]1CC[C@@H](N2CCN(c3ccccc3OC(C)C)CC2)CC1 | < 2 |  |  |  | 
11 | CCN([C@H]1CC[C@H](N2CCN(c3ccccc3OC(C)C)CC2)CC1)S(=O)(=O)c1ccc(OC)c(OC)c1 |  | 0.0027 |  |  | 
12 | COc1ccc(S(=O)(=O)N[C@H]2CC[C@@H](N3CCN(c4ccccc4OCC(F)(F)F)CC3)CC2)cc1OC | 35 | 0.192 |  | 0.00035 | 0.086
13 | COc1ccc(S(=O)(=O)N[C@H]2CC[C@H](N3CCN(c4ccccc4OCC(F)(F)F)CC3)CC2)cc1OC |  | 0.114 |  |  | 0.039
14 | COc1ccc(S(=O)(=O)N[C@H]2CC[C@@H](N3CCC(c4ccccc4OCC(F)F)CC3)CC2)cc1OC | 21 | 0.228 |  | 0.0086 | 0.278
15 | CC(C)Oc1ccccc1N1CCN([C@H]2CC[C@@H](NS(=O)(=O)c3ccc(S(C)(=O)=O)cc3)CC2)CC1 | 2.5 |  |  |  | 
